The source made the active and inactive calls. No cut-off for these calls is given here.

Assay [1] is filed under the species Homo sapiens. Kind of assay: Binding affinity to biotin-Avi-tagged REV3L (1846 to 1898 residues)/His-tagged REV7 R124A mutant complex (unknown origin) expressed in Escherichia coli BL21(DE3) at 5 uM incubated for 20 hrs by pulldown assay. An outline of the steps: (§1)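 Complex at 1 µM (biotin-AviTag-REV3L(1846–1898) co-expressed with His-REV7(R124A), Ni-purified) with 0.5% DMSO, compound (50 µM) or REV3L(1875–1895) peptide (5 µM) in 50 mM HEPES pH 7.4, 150 mM NaCl, 0.1% Tween 20. Shaken at 1500 rpm, 4 °C, 20 h. Streptavidin agarose then added for 4 h. Beads washed, heat-eluted, run on SDS gel, stained. Duplicates.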

For assay [2], the species on record is Homo sapiens. Kind of assay: Inhibition of C-terminal TAMRA-labeled REV3L (1875 to 1895 residues) binding to 5'-MBP-His8/3'-FLAG-tagged REV7 R124A mutant (unknown origin) expressed in Escherichia coli BL21(DE3) at 3 to 300 uM after 4 hrs by fluorescence polarization assay. The method, boiled down:
(§2)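 Compounds serially diluted from 10 mM DMSO stock. 4 h incubation, triplicate. Read at ex 555/em 632 nm, reported in mP. Controls: DMSO, and unlabeled REV3L peptides. Compound autofluorescence checked.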

The test system of assay [3] is HeLa. The assay can be described thus: Cytotoxicity in human HeLa cells assessed as decrease in cell viability at 75 uM after 3 days by alamar blue assay. Format: functional, cell-based. The method, boiled down: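 HeLa cells at 1000/well, attached overnight, then given compound or DMSO in fresh medium, triplicate, for 3 days. alamarBlue added for 3 h, fluorescence read at ex 510/em 590 nm. Viability normalized to DMSO-treated cells.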

The nature of assay [4]: Inhibition of C-terminal TAMRA-labeled REV3L (1875 to 1895 residues) binding to 5'-MBP-His8/3'-FLAG-tagged REV7 R124A mutant (unknown origin) expressed in Escherichia coli BL21(DE3) after 4 hrs by fluorescence polarization assay. Set-up: species or system Homo sapiens. The method, boiled down:
as §2

The subject of assay [5] is Mitotic spindle assembly checkpoint protein MAD2B (Homo sapiens), Q9UI95 [R124A]. Kind of assay: Binding affinity to 5'-MBP-His8/3'-FLAG-tagged REV7 R124A mutant (unknown origin) expressed in Escherichia coli BL21(DE3) at 200 uM by 1H waterLOGSY NMR method.
The test system of assay [6] is HeLa. The assay can be described thus: Potentiation of cisplatin-induced anticlonogenic activity in human HeLa cells at 75 uM after 24 hrs by crystal violet staining based assay. It counts as functional, cell-based. The method, boiled down:
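HeLa cells at 450/well in 6-well plates, attached overnight. Cisplatin added at indicated concentrations; 24 h later, compound at 75 µM final or DMSO added for another 24 h. Medium then replaced and culture continued 6 days. Fixed in 3.7% formaldehyde, stained with 0.5% crystal violet, colonies over ~40 cells counted. Triplicate. Survival normalized to cisplatin-vehicle (0.9% NaCl) wells.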

Assay [7] relates to COS-7. The assay can be described thus: Inhibition of REV7/REV3L protein interaction in African green monkey COS7 cells expressing ICL assessed as inhibition of ICL repair activity at 75 uM after 13 hrs by luciferase reporter gene assay. It counts as cell-based. The settings on record: Chlorocebus aethiops. An outline of the steps: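 COS7 cells at 80,000/well. Medium replaced after 5 h, then transfected with pGL-ICL (10 ng) or pGL4.50 (2.5 ng) plus pRL-TK, FuGENE 6. Cells trypsinized 5 h later and replated in quadruplicate with compound or DMSO. Dual firefly/Renilla luciferase read after 13 h. ICL plasmid signal normalized to non-ICL plasmid. Two-tailed unpaired t-test.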

For assay [8], the species on record is Homo sapiens. The assay can be described thus: Inhibition of C-terminal biotin-tagged REV3L (1875 to 1895 residues) binding to REV3L (1846 to 1898 residues)/His-tagged REV7 R124A mutant complex (unknown origin) expressed in Escherichia coli BL21(DE3) […] by alphascreen assay.
For assay [9], the species on record is Homo sapiens. Kind of assay: Destabilization of biotin-Avi-tagged REV3L (1846 to 1898 residues)/His-tagged REV7 R124A mutant complex (unknown origin) expressed in Escherichia coli BL21(DE3) incubated for 4 hrs by SYPRO orange dye based RT-PCR analysis. An outline of the steps: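 His-REV7(R124A)/REV3L complex at 5 µM in 25 mM HEPES, 100 mM NaCl, pH 7.3 with SYPRO orange 1:2000. Compound at 500 µM final (10 mM DMSO stock) or DMSO, duplicate, 4 h at room temperature. Ramp 25 to 95 °C at 1 °C/min, ex 492/em 610 nm. Tm taken as inflection point of Boltzmann sigmoid fit.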

For assay [10], the species on record is Homo sapiens. Kind of assay: Binding affinity to biotin-Avi-tagged REV3L (1846 to 1898 residues)/His-tagged REV7 R124A mutant complex (unknown origin) expressed in Escherichia coli BL21(DE3) at 50 uM incubated for 20 hrs by pulldown assay. The method, boiled down: as §1

Sequence of Mitotic spindle assembly checkpoint protein MAD2B (Homo sapiens), Q9UI95 [R124A] (Q9UI95 whole entry R124A): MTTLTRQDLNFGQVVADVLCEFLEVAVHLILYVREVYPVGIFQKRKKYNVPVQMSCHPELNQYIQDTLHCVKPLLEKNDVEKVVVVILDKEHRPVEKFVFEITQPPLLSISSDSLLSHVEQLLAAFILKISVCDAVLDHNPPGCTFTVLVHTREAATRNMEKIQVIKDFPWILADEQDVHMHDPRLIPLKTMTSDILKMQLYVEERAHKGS

With `CC[C@H](C)[C@H](NC(=O)[C@H](CCC(=O)O)NC(=O)[C@H](CCC(=O)O)NC(=O)[C@H](CCCNC(=N)N)NC(=O)[C@H](CO)NC(=O)[C@@H]1CCCN1C(=O)[C@@H]1CCCN1C(=O)[C@H](CO)NC(=O)[C@H](CCSC)NC(=O)[C@H](CC(C)C)NC(=O)[C@@H]1CCCN1C(=O)[C@H](CCCCN)NC(=O)[C@H](CC(C)C)NC(=O)[C@@H](NC(=O)[C@H](CC(N)=O)NC(=O)[C@H](C)N)[C@@H](C)CC)C(=O)N[C@@H](CCSC)C(=O)N[C@@H](C)C(=O)N[C@H](C(=O)N[C@@H](CC(C)C)C(=O)N[C@@H](CC(C)C)C(=O)O)[C@@H](C)O`, the result in assay [1] was Active.
Turning to `CC(=O)N1CCC(Cn2cnc3scc(-c4ccc(C(=O)N5CCOCC5)o4)c3c2=O)CC1`, the inhibition result in assay [2] was “Active”.
With `CC(=O)N1CCC(Cn2cnc3scc(-c4ccc(C)o4)c3c2=O)CC1`, the outcome in [3], in [5] and in assay [6] was Active. Besides, the IC50 in assay [4] turned out to be 78 µM. In [7], the inhibition result is “Active”.
Regarding `CC(=O)N1CCC(Cn2cnc3scc(-c4ccco4)c3c2=O)CC1`, the inhibition result in assay [8] was “Active”. For the same molecule, the result in assay [9] and in assay [10] was Active.

The record behind these values is ChEMBL document CHEMBL3856227, “Identification of the first small-molecule inhibitor of the REV7 DNA repair protein interaction” (Bioorg Med Chem, 2016).
